Experimental data from ChEMBL document CHEMBL1926565, “Synthesis, antiproliferative activities and telomerase inhibition evaluation of novel asymmetrical 1,2-disubstituted amidoanthraquinone derivatives” (Eur J Med Chem, 2012).
Active and inactive are the calls of the source. The calls are words filed in the database; no cut-off is given here.

Key:
NCI-H23 = assay: Cytotoxicity against human NCI-H23 cells assessed as cellular growth at 10 uM; assay type: functional
How it was run: (§1)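 Single-dose screen run by the NCI across its 60-human-tumour-cell-line panel; growth recorded for each cell line.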

HL-60(TB) = assay: Cytotoxicity against human HL-60(TB) cells assessed as cellular growth at 10 uM; assay type: functional; how it was run: as §1
CCRF-CEM = assay: Cytotoxicity against human CCRF-CEM cells assessed as cellular growth at 10 uM; assay type: functional; how it was run: as §1
NCI-H322M = assay: Cytotoxicity against human NCI-H322M cells assessed as cellular growth at 10 uM; assay type: functional; how it was run: as §1
[1] = Growth of human H1299 cells at 10 uM after 48 hrs by MTT assay; conditions: NCI-H1299, 48 h
SK-MEL-28 = assay: Cytotoxicity against human SK-MEL-28 cells assessed as cellular growth at 10 uM; assay type: functional; how it was run: as §1
Malme-3M = assay: Cytotoxicity against human MALME-3M cells assessed as cellular growth at 10 uM; assay type: functional; how it was run: as §1
[2] = target: Telomerase reverse transcriptase (Homo sapiens) (UniProt O14746); assay: Residual activity of human TERT in H1299 cells at 100 uM after 24 hrs by SEAP reporter gene assay
Chain of Telomerase reverse transcriptase (Homo sapiens) (O14746 whole entry): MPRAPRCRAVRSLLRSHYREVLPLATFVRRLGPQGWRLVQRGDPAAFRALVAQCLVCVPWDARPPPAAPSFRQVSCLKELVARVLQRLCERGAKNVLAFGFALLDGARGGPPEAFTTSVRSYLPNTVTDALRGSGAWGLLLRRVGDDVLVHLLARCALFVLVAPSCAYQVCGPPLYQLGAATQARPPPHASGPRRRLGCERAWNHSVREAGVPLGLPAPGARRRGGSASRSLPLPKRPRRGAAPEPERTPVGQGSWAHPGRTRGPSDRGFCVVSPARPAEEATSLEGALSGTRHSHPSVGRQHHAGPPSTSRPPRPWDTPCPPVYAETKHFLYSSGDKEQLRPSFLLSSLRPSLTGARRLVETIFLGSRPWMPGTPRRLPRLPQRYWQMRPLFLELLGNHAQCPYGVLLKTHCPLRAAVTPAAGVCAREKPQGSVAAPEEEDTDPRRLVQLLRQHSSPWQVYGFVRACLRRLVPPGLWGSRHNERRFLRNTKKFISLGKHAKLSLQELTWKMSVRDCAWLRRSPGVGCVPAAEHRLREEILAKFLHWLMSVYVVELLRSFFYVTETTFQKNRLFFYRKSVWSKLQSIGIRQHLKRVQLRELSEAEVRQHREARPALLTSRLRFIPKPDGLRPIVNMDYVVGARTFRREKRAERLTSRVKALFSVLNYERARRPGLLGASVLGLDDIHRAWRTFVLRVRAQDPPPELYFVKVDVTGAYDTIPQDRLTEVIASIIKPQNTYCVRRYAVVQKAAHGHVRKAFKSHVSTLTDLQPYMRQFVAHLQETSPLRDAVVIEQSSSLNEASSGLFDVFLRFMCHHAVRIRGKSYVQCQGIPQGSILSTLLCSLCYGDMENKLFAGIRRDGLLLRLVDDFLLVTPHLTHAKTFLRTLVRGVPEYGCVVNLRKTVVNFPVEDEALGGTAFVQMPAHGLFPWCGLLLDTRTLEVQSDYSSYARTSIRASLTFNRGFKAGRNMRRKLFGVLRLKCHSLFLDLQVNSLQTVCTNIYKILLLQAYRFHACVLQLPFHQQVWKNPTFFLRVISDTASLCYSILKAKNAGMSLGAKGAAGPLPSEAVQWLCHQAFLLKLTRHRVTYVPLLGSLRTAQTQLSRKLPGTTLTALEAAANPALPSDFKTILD

MCF7 = assay: Cytotoxicity against human MCF7 cells assessed as cellular growth at 10 uM; assay type: functional; how it was run: as §1
OVCAR-3 = assay: Cytotoxicity against human OVCAR3 cells assessed as cellular growth at 10 uM; assay type: functional; how it was run: as §1
MOLT-4 = assay: Cytotoxicity against human MOLT4 cells assessed as cellular growth at 10 uM; assay type: functional; how it was run: as §1
MDA-MB-231 = assay: Cytotoxicity against human MDA-MB-231 cells assessed as cellular growth at 10 uM; assay type: functional; how it was run: as §1
[3] = Growth of human H1299 cells at 1 uM after 48 hrs by MTT assay; conditions: NCI-H1299, 48 h
NCI/ADR-RES = assay: Cytotoxicity against human NCI/ADR-RES cells assessed as cellular growth at 10 uM; assay type: functional; how it was run: as §1
SW-620 = assay: Cytotoxicity against human SW620 cells assessed as cellular growth at 10 uM; assay type: functional
HT-29 = assay: Cytotoxicity against human HT-29 cells assessed as cellular growth at 10 uM; assay type: functional; how it was run: as §1
OVCAR-4 = assay: Cytotoxicity against human OVCAR4 cells assessed as cellular growth at 10 uM; assay type: functional; how it was run: as §1
HCT-15 = assay: Cytotoxicity against human HCT15 cells assessed as cellular growth at 10 uM; assay type: functional; how it was run: as §1
U-251 = assay: Cytotoxicity against human U251 cells assessed as cellular growth at 10 uM; assay type: functional
EKVX = assay: Cytotoxicity against human EKVX cells assessed as cellular growth at 10 uM; assay type: functional; how it was run: as §1
KM12 = assay: Cytotoxicity against human KM12 cells assessed as cellular growth at 10 uM; assay type: functional; how it was run: as §1
SK-MEL-2 = assay: Cytotoxicity against human SK-MEL-2 cells assessed as cellular growth at 10 uM; assay type: functional; how it was run: as §1
NCI-H460 = assay: Cytotoxicity against human NCI-H460 cells assessed as cellular growth at 10 uM; assay type: functional; how it was run: as §1
[4] = target: Telomerase reverse transcriptase (Homo sapiens) (UniProt O14746); assay: Residual activity of human TERT in H1299 cells at 10 uM after 24 hrs by SEAP reporter gene assay
DU-145 = assay: Cytotoxicity against human DU145 cells assessed as cellular growth at 10 uM; assay type: functional; how it was run: as §1
[5] = target: Telomerase reverse transcriptase (Homo sapiens) (UniProt O14746); assay: Residual activity of human TERT in H1299 cells at 1 uM after 24 hrs by SEAP reporter gene assay
SF-268 = assay: Cytotoxicity against human SF268 cells assessed as cellular growth at 10 uM; assay type: functional; how it was run: as §1
[6] = target: Telomerase reverse transcriptase (Homo sapiens) (UniProt O14746); assay: Inhibition of telomerase activity in human H1299 cell free extract at 10 uM by modified TRAP assay
How it was run: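 TRAP assay using total cell lysate from H1299 lung cancer cells as the telomerase source, with protein measured against BSA standards. Compounds tested at 10 µM. Controls were lysate without inhibitor (positive) and RNase A-treated extract without inhibitor (negative).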

BT-549 = assay: Cytotoxicity against human BT549 cells assessed as cellular growth at 10 uM; assay type: functional; how it was run: as §1
M14 = assay: Cytotoxicity against human M14 cells assessed as cellular growth at 10 uM; assay type: functional; how it was run: as §1
ACHN = assay: Cytotoxicity against human ACHN cells assessed as cellular growth at 10 uM; assay type: functional; how it was run: as §1
HCT-116 = assay: Cytotoxicity against human HCT116 cells assessed as cellular growth at 10 uM; assay type: functional; how it was run: as §1
UO-31 = assay: Cytotoxicity against human UO31 cells assessed as cellular growth at 10 uM; assay type: functional
MDA-MB-468 = assay: Cytotoxicity against human MDA-MB-468 cells assessed as cellular growth at 10 uM; assay type: functional; how it was run: as §1
LOX IMVI = assay: Cytotoxicity against human LOXIMVI cells assessed as cellular growth at 10 uM; assay type: functional; how it was run: as §1
786-0 = assay: Cytotoxicity against human 786-0 cells assessed as cellular growth at 10 uM; assay type: functional; how it was run: as §1
HCC 2998 = assay: Cytotoxicity against human HCC2998 cells assessed as cellular growth at 10 uM; assay type: functional; how it was run: as §1
SF-539 = assay: Cytotoxicity against human SF539 cells assessed as cellular growth at 10 uM; assay type: functional; how it was run: as §1
MDA-MB-435 = assay: Cytotoxicity against human MDA-MB-435 cells assessed as cellular growth at 10 uM; assay type: functional; how it was run: as §1
SR = assay: Cytotoxicity against human SR cells assessed as cellular growth at 10 uM; assay type: functional
[7] = Cytotoxicity against human Hs 578T cells assessed as cellular growth at 10 uM; assay type: functional; how it was run: as §1
SNB-19 = assay: Cytotoxicity against human SNB19 cells assessed as cellular growth at 10 uM; assay type: functional
PC-3 = assay: Cytotoxicity against human PC3 cells after 48 hrs by SRB assay; assay type: functional, cell-based; conditions: PC-3, 48 h
How it was run: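 PC-3 cells grown in RPMI1640 with 10% FBS at 37 °C, 5% CO₂. Seeded in medium with 5% FBS; after 24 h, one plate fixed with 10% TCA as T₀. Compound or 0.1% DMSO vehicle added for 48 h, then TCA fixation and 0.4% SRB in 1% acetic acid. Dye solubilized in 10 mM Trizma base, absorbance read at 515 nm. IC50 is the concentration giving 50% reduction of the protein gain in controls.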

SNB-75 = assay: Cytotoxicity against human SNB75 cells assessed as cellular growth at 10 uM; assay type: functional
SF-295 = assay: Cytotoxicity against human SF295 cells assessed as cellular growth at 10 uM; assay type: functional; how it was run: as §1
[8] = Growth of human H1299 cells at 100 uM 48 hrs by MTT assay; conditions: NCI-H1299, 48 h
SK-MEL-5 = assay: Cytotoxicity against human SK-MEL-5 cells assessed as cellular growth at 10 uM; assay type: functional
NCI-H522 = assay: Cytotoxicity against human NCI-H522 cells assessed as cellular growth at 10 uM; assay type: functional; how it was run: as §1
TK-10 = assay: Cytotoxicity against human TK10 cells assessed as cellular growth at 10 uM; assay type: functional
IGROV-1 = assay: Cytotoxicity against human IGROV1 cells assessed as cellular growth at 10 uM; assay type: functional; how it was run: as §1
HOP-62 = assay: Cytotoxicity against human HOP62 cells assessed as cellular growth at 10 uM; assay type: functional; how it was run: as §1
NCI-H226 = assay: Cytotoxicity against human NCI-H226 cells assessed as cellular growth at 10 uM; assay type: functional; how it was run: as §1
UACC-62 = assay: Cytotoxicity against human UACC62 cells assessed as cellular growth at 10 uM; assay type: functional
SN12C = assay: Cytotoxicity against human SN12C cells assessed as cellular growth at 10 uM; assay type: functional
HOP-92 = assay: Cytotoxicity against human HOP92 cells assessed as cellular growth at 10 uM; assay type: functional; how it was run: as §1
OVCAR-5 = assay: Cytotoxicity against human OVCAR5 cells assessed as cellular growth at 10 uM; assay type: functional; how it was run: as §1
A498 = assay: Cytotoxicity against human A498 cells assessed as cellular growth at 10 uM; assay type: functional; how it was run: as §1

## O=C(CCl)Nc1ccc2c(c1NC(=O)Cc1ccccc1)C(=O)c1ccccc1C2=O
NCI-H23
  Activity: 64.75%
HL-60(TB)
  Activity: 41.36%
CCRF-CEM
  Activity: 33.97%
NCI-H322M
  Activity: 104.38%
[1]
  growth, % of control at 10 µM: 5%
SK-MEL-28
  Activity: 88.68%
Malme-3M
  Activity: 47.07%
[2]
  residual activity: 7%
MCF7
  Activity: 51%
OVCAR-3
  Activity: 86.38%
MOLT-4
  Activity: 11.4%
MDA-MB-231
  Activity: 82.04%
[3]
  growth, % of control at 1 µM: 81%
NCI/ADR-RES
  Activity: 86.87%
SW-620
  Activity: 83.41%
HT-29
  Activity: 88.84%
OVCAR-4
  Activity: 80.4%
HCT-15
  Activity: 68.55%
U-251
  Activity: 66.17%
EKVX
  Activity: 102.08%
KM12
  Activity: 80.59%
SK-MEL-2
  Activity: -6.49%
NCI-H460
  Activity: 104.5%
[4]
  residual activity: 9%
DU-145
  Activity: 85.83%
[5]
  residual activity: 84%
SF-268
  Activity: 80.14%
[6]
  inhibition: inactive
BT-549
  Activity: 79.78%
M14
  Activity: 87.1%
ACHN
  Activity: 79.64%
HCT-116
  Activity: 67.55%
UO-31
  Activity: 58.19%
MDA-MB-468
  Activity: 51.02%
LOX IMVI
  Activity: 36.29%
786-0
  Activity: 97.26%
HCC 2998
  Activity: 94.74%
SF-539
  Activity: 107.09%
MDA-MB-435
  Activity: 80.4%
SR
  Activity: -31.25%
[7]
  Activity: 66.65%
SNB-19
  Activity: 124.27%
PC-3
  IC50: > 20 µM
SNB-75
  Activity: 109.14%
SF-295
  Activity: 98.48%
[8]
  growth, % of control at 100 µM: 3%
SK-MEL-5
  Activity: 51.32%
NCI-H522
  Activity: 43.37%
TK-10
  Activity: 120.81%
IGROV-1
  Activity: 41.03%
HOP-62
  Activity: 115.67%
NCI-H226
  Activity: 80.49%
UACC-62
  Activity: 59.67%
SN12C
  Activity: 79.93%
HOP-92
  Activity: 73.63%
OVCAR-5
  Activity: 119.04%
A498
  Activity: 91.79%
